From ChEMBL document CHEMBL1806459, “Discovery of N-(1-ethylpropyl)-[3-methoxy-5-(2-methoxy-4-trifluoromethoxyphenyl)-6-methyl-pyrazin-2-yl]amine 59 (NGD 98-2): an orally active corticotropin releasing factor-1 (CRF-1) receptor antagonist” (J Med Chem, 2011)

Columns and labels:
[1] = Ratio of drug level in brain to plasma of rat at 3 mg/kg, iv; format: ADME, organism-based; parameters: dose 3 mg/kg, route intravenous; settings: read-out: BPR
How it was run: (§1)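 Rat pharmacokinetics: compounds given iv (1 or 3 mg/kg) and po (5 or 10 mg/kg) in 2% Vitamin E TPGS (tocopheryl polyethylene glycol 1000 succinate). Plasma sampled over 24 h for Cmax, Tmax, AUC0–24 h, T1/2, clearance, Vss and oral bioavailability. Brain to plasma ratio also measured.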

[2] = Ratio of drug level in brain to plasma of rat at 5 mg/kg, po; format: ADME, organism-based; parameters: dose 5 mg/kg, route oral; settings: read-out: BPR; how it was run: as §1
[3] = biological target: T1, Corticotropin-releasing factor receptor 1 (Homo sapiens, UniProt P34998); test: Displacement of [125I]-sauvagine from human CRF-1 receptor expressed in human IMR-32 cells after 2 hrs by scintillation counting; format: cell-based
T1 sequence (P34998 whole entry): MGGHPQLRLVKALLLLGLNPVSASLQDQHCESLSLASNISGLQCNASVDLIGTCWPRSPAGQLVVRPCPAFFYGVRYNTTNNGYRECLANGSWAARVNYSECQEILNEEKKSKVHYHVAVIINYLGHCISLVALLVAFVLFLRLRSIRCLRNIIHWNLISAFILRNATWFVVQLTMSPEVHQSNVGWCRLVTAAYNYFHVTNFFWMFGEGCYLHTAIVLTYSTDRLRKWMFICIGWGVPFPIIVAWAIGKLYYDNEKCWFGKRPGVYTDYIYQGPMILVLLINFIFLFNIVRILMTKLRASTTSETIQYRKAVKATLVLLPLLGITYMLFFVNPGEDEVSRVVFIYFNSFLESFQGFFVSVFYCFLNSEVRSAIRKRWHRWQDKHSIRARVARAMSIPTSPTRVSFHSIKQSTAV
How it was run: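 Competition binding against 125I-sauvagine on membrane preparations from IMR-32 human neuroblastoma cells, which express CRF-1 endogenously. Modified from a published method.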

[4] = Half life in human microsomes; format: ADME, Microsome
How it was run: (§2)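 Stability in human or rat liver microsomes; half-life (T1/2, min) of compound turnover reported.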

[5] = Half life in rat microsomes; format: ADME, Microsome; how it was run: as §2
[6] = Cmax in rat at 3 mg/kg, iv; format: ADME, organism-based; parameters: dose 3 mg/kg, route intravenous; settings: in vivo
How it was run: (§3)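 Rat PK, intravenous arm of a paired iv/po study. Dosed in 2% Vitamin E TPGS (tocopheryl polyethylene glycol 1000 succinate). Parameters derived from plasma: Cmax, AUC0–24 h, terminal T1/2.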

[7] = Cmax in rat at 5 mg/kg, po; format: ADME, organism-based; parameters: dose 5 mg/kg, route oral; settings: in vivo
[8] = AUC (0 to 24 hrs) in rat at 3 mg/kg, iv; format: ADME, organism-based; parameters: time < 24 hr, dose 3 mg/kg, route intravenous; settings: plasma; how it was run: as §3
[9] = AUC (0 to 24 hrs) in rat at 5 mg/kg, po; format: ADME, organism-based; parameters: time < 24 hr, dose 5 mg/kg, route oral; settings: plasma
[10] = Tmax in rat at 3 mg/kg, iv; format: ADME, organism-based; parameters: dose 3 mg/kg, route intravenous; settings: in vivo; how it was run: as §1
[11] = Tmax in rat at 5 mg/kg, po; format: ADME, organism-based; parameters: dose 5 mg/kg, route oral; settings: in vivo; how it was run: as §1
[12] = Half life in rat at 3 mg/kg, iv; format: ADME, organism-based; parameters: dose 3 mg/kg, route intravenous; settings: in vivo; how it was run: as §3
[13] = Half life in rat at 5 mg/kg, po; format: ADME, organism-based; parameters: dose 5 mg/kg, route oral; settings: in vivo
[14] = Clearance in rat at 3 mg/kg, iv; format: ADME, organism-based; parameters: dose 3 mg/kg, route intravenous; settings: in vivo
How it was run: (§4)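 Rat PK with paired iv and oral dosing, vehicle 2% Vitamin E TPGS. Clearance and Vss from the iv arm; oral bioavailability F from comparing exposure after oral and iv doses.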

[15] = Clearance in rat at 5 mg/kg, po; format: ADME, organism-based; parameters: dose 5 mg/kg, route oral; settings: in vivo
[16] = Volume of distribution at steady state in rat at 3 mg/kg, iv; format: ADME, organism-based; parameters: dose 3 mg/kg, route intravenous; settings: in vivo, read-out: Vdss; how it was run: as §1
Rattus norvegicus = test: Volume of distribution at steady state in rat at 5 mg/kg, po; format: ADME, organism-based; parameters: dose 5 mg/kg, route oral; settings: in vivo; how it was run: as §1
[17] = Bioavailability in rat at 3 mg/kg, […]; format: ADME, organism-based; settings: in vivo; how it was run: as §4
[18] = Oral bioavailability in rat at 5 mg/kg; format: ADME, organism-based; settings: in vivo; how it was run: as §1
[19] = Oral bioavailability in rat; format: ADME, organism-based; settings: in vivo; how it was run: as §1
[20] = Drug uptake in rat adipose tissue assessed as radioactivity of labeled compound; format: ADME, tissue-based; settings: in vivo

CCc1nc(-c2ccc(Cl)cc2Cl)c(CC)nc1NC(CC)CC showed a Kp [1] of 2.5, a Kp [2] of 2.5 and a Ki [3] of 4.1 nM. It also gave a half-life [4] of 0.283 h, a half-life [5] of 4.2 min and a Cmax [6] of 627 ng/mL. For the same molecule, the Cmax [7] was 627 ng/mL, the AUC(0-t) at 24 h [8] was 4310 ng·h/mL and the AUC(0-t) at 24 h [9] was 4310 ng·h/mL. For the same molecule, the Tmax [10] was 1.3 h, the Tmax [11] was 1.3 h and the half-life [12] was 4.9 h. The half-life [13] was 4.9 h, the clearance [14] was 16 mL/min/kg and the CL/F [15] was 16 mL/min/kg. It also gave a Vd [16] of 6.5 L/kg, a Vdss (Rattus norvegicus) of 6.5 L/kg and a bioavailability [17] of 83%. It also gave a bioavailability [18] of 83%.
Work on CCC(CC)Oc1c(C)nc(-c2c(OC)cc(Cl)cc2OC)nc1OC yielded a bioavailability [19] of 6%.
For CCC(CC)Nc1nc(C)c(-c2ccc(OC(F)(F)F)cc2O[14CH3])nc1OC, the Drug uptake [20] was “Active”.
